Activity calls are given as the source filed them. No cut-off for these calls is given here.
What was measured:
Mus musculus [1] = test: Analgesic activity in ip dosed mouse assessed as reduction of formalin-induced inflammatory pain administered 15 mins before formalin challenge measured for 15 to 60 mins; type: functional, organism-based
Method in brief: (§1)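 Mice (n = 8−10 per group) got compound ip (1 or 3 mg/kg) or vehicle 15 min before formalin (1.25% in saline, 30 μL) into the dorsal hindpaw. Where used, COR167 (1 mg/kg, ip) was given 5 min before compound. Time spent licking plus elevating the paw was scored every 5 min over phase 1 (0−7 min) and phase 2 (15−60 min). Mean ± SEM; ANOVA with Dunnett's test.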

Mus musculus [2] = test: Antinociceptive activity in mouse assessed as reduction of formalin-induced nocifensive response at 1 to 3 mg/kg, ip administered 15 mins before formalin challenge measured for 0 to 7 mins; type: functional, organism-based; method in brief: as §1
Mus musculus [3] = test: Analgesic activity in mouse assessed as reduction of formalin-induced inflammatory pain at 1 mg/kg, ip administered 15 mins before formalin challenge measured for 15 to 60 mins in presence of CB2 agonist COR167; type: functional, organism-based; set-up: dose 1 mg/kg; method in brief: as §1
Cannabinoid receptor 2 [4] = biological target: T1, Cannabinoid receptor 2 (Homo sapiens, UniProt P34972); test: Inverse agonist activity at human CB2 receptor expressed in CHO cells assessed as increase of forskolin-induced cAMP level at 10 uM by scintillation counting; type: functional, cell-based
Method in brief: (§2)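 CHO cells expressing human CB2, trypsinized, 1 × 10⁶ cells per assay in HEPES-buffered saline with glucose, pH 7.4, 37 °C. Preincubated 10 min with 0.5 mM Ro 20-1724. Compound tested with 1 μM forskolin. Stopped with cold 6% TCA, ether-extracted, cAMP measured by [³H]cAMP competition binding to adrenal binding protein with scintillation counting. Given as % cAMP increase; means of ≥4 experiments in duplicate.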

Homo sapiens = species on record: Homo sapiens; test: Selectivity index, ratio of Ki for human recombinant CB1 receptor to Ki for human recombinant CB2 receptor
Cannabinoid receptor 2 [5] = biological target: T1, Cannabinoid receptor 2; test: Displacement of [3H]CP-55,940 from human recombinant CB2 receptor transfected in HEK cells; type: cell-based, HEK293
Mus musculus [6] = test: Antinociceptive activity in mouse assessed as reduction of formalin-induced nocifensive response at 1 mg/kg, ip administered 15 mins before formalin challenge measured for 0 to 7 mins in presence of CB2 agonist COR167; type: functional, organism-based; set-up: dose 1 mg/kg; method in brief: as §1
Cannabinoid receptor 2 [7] = biological target: T1, Cannabinoid receptor 2; test: Inverse agonist activity at human CB2 receptor expressed in CHO cells assessed as increase of forskolin-induced cAMP level at 1 uM by scintillation counting; type: functional, cell-based; method in brief: as §2
Cannabinoid receptor 1 = Cannabinoid receptor 1 (Homo sapiens, UniProt P21554); test: biochemical; type: cell-based, HEK293
Cannabinoid receptor 2 [8] = biological target: T1, Cannabinoid receptor 2; conditions: CHO, 1 uM
Cannabinoid receptor 2 [9] = biological target: T1, Cannabinoid receptor 2; conditions: CHO, 10 uM

T1 sequence (P34972 whole entry): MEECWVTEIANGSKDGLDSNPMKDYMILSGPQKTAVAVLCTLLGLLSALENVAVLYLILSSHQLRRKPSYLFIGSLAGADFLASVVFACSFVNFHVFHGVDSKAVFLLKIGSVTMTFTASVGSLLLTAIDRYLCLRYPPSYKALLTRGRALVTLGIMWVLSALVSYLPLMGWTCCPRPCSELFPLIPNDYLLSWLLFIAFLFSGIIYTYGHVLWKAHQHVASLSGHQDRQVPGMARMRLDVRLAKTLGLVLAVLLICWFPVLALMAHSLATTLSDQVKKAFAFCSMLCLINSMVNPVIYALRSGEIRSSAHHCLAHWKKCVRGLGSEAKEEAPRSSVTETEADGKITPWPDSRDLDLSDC
Sequence of Cannabinoid receptor 1 (P21554 whole entry): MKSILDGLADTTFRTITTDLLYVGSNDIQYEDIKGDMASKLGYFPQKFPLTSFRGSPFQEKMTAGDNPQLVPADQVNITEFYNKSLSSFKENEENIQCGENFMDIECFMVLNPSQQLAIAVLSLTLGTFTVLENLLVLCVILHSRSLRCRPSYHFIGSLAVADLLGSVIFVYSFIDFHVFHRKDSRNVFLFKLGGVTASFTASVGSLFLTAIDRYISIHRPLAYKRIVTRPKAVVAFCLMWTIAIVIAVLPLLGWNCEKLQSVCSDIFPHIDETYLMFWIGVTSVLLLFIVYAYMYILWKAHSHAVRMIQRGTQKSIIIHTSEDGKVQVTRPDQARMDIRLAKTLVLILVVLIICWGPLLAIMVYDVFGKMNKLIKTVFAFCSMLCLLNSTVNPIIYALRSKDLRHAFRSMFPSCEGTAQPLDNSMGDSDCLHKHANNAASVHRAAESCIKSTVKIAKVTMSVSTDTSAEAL

Compound | Ratio Ki (Homo sapiens) | Ki (Cannabinoid receptor 2 [5]) [µM] | Ki (Cannabinoid receptor 1) [µM] | further results
CCCCCn1cc(C(=O)NC23CC4CC(CC(C4)C2)C3)c2cc(-c3ccco3)ccc21 | 138 | 0.00248 | 0.342 | Activity (Mus musculus [1]): Dose-dependent effect; Activity (Mus musculus [2]): inactive; Activity (Mus musculus [3]): inactive; Activity (Cannabinoid receptor 2 [4]): 110%; Activity (Mus musculus [6]): inactive; Activity (Cannabinoid receptor 2 [7]): 93%
C=CCn1cc(C(=O)NC23CC4CC(CC(C4)C2)C3)c2cc(-c3ccccc3)ccc21 | 26.5 | 0.00182 | 0.0482 | –
CCCCCn1cc(C(=O)C(=O)NC2CCCCC2)c2cc(-c3ccccc3)ccc21 | > 892 | 0.0112 | > 10 | –
CCn1cc(CC(=O)NC23CC4CC(CC(C4)C2)C3)c2cc(-c3ccccc3)ccc21 | 10.4 | 0.067 | 0.698 | –
CCCn1cc(CC(=O)NC23CC4CC(CC(C4)C2)C3)c2cc(-c3ccccc3)ccc21 | 128 | 0.0118 | 1.51 | –
C=CCn1cc(C(=O)C(=O)NC23CC4CC(CC(C4)C2)C3)c2cc(-c3ccco3)ccc21 | 351 | 0.0103 | 3.62 | Activity (Cannabinoid receptor 2 [4]): 75%; Activity (Cannabinoid receptor 2 [7]): 62%
CCCCCn1cc(C(=O)NC23CC4CC(CC(C4)C2)C3)c(=O)c2cc(-c3ccco3)ccc21 | – | – | > 10 | –
Cn1cc(CC(=O)NC23CC4CC(CC(C4)C2)C3)c2cc(-c3ccccc3)ccc21 | 5 | 0.098 | 0.488 | –
CCCCCn1cc(C(=O)NC23CC4CC(CC(C4)C2)C3)c2cc(-c3ccccc3)ccc21 | 90.7 | 0.0116 | 1.05 | –
C=CCn1cc(CC(=O)NC23CC4CC(CC(C4)C2)C3)c2cc(Br)ccc21 | > 9 | 1.09 | > 10 | –
CCCCn1cc(CC(=O)NC23CC4CC(CC(C4)C2)C3)c2cc(-c3ccccc3)ccc21 | > 487 | 0.0205 | > 10 | –
C=CCn1cc(CC(=O)NC2CCCCCC2)c2cc(-c3ccco3)ccc21 | > 26 | 0.377 | > 10 | –
C=CCCn1cc(CC(=O)NC23CC4CC(CC(C4)C2)C3)c2cc(-c3ccccc3)ccc21 | 103 | 0.0178 | 1.83 | –
CCCCCn1cc(C(=O)NC23CC4CC(CC(C4)C2)C3)c2cc(-c3cccs3)ccc21 | 568 | 0.00637 | 3.62 | Activity (Cannabinoid receptor 2 [4]): 135%; Activity (Cannabinoid receptor 2 [7]): 106%
CCCCCn1cc(C(=O)NC23CC4CC(CC(C4)C2)C3)c2ccc(-c3ccccc3)cc21 | 0.6 | 0.00352 | 0.00203 | –
C=CCn1cc(CC(=O)NC23CC4CC(CC(C4)C2)C3)c2cc(-c3ccco3)ccc21 | 11.2 | 0.05 | 0.56 | –
C=CCn1cc(C(=O)NC23CC4CC(CC(C4)C2)C3)c2cc(-c3ccco3)ccc21 | 488 | 0.00573 | 2.79 | –
O=C(Cc1c[nH]c2ccc(-c3ccccc3)cc12)NC12CC3CC(CC(C3)C1)C2 | > 141 | 0.0708 | > 10 | –
CCCC(C)(C)c1ccc2c(c1)OC(C)(C)[C@@H]1CC=C(C)C[C@@H]21 | – | – | – | inhibition (Cannabinoid receptor 2 [8]): 87%; inhibition (Cannabinoid receptor 2 [9]): 94%
CCCCCn1cc(CC(=O)NC23CC4CC(CC(C4)C2)C3)c2cc(-c3ccco3)ccc21 | 15.1 | 0.11 | 1.66 | –
C=CCn1cc(CC(=O)NC2CCCCC2)c2cc(OCc3cccc(OC)c3)ccc21 | > 25 | 0.4 | > 10 | –
CCCCCn1cc(C(=O)C(=O)NC23CC4CC(CC(C4)C2)C3)c2cc(-c3ccccc3)ccc21 | > 787 | 0.0127 | > 10 | Activity (Cannabinoid receptor 2 [4]): 70%; Activity (Cannabinoid receptor 2 [7]): 55%
O=C(Cc1cn(Cc2ccccc2)c2ccc(-c3ccccc3)cc12)NC12CC3CC(CC(C3)C1)C2 | > 52 | 0.189 | > 10 | –
CCCCCn1cc(CC(=O)NC23CC4CC(CC(C4)C2)C3)c2cc(-c3ccccc3)ccc21 | 34 | 0.07 | 2.38 | –
CCCCCn1cc(C(=O)C(=O)NC23CC4CC(CC(C4)C2)C3)c2cc(-c3ccco3)ccc21 | 932 | 0.00037 | 0.345 | Activity (Mus musculus [1]): Dose-dependent effect; Activity (Mus musculus [2]): inactive; Activity (Mus musculus [3]): Active; Activity (Cannabinoid receptor 2 [4]): 163%; Activity (Mus musculus [6]): Active; Activity (Cannabinoid receptor 2 [7]): 138%
CCCCCn1cc(CC(=O)NC23CC4CC(CC(C4)C2)C3)c2cc(Br)ccc21 | 32.4 | 0.17 | 5.51 | –
C=CCn1cc(CC(=O)NC23CC4CC(CC(C4)C2)C3)c2cc(-c3ccccc3)ccc21 | 10.6 | 0.05 | 0.53 | Activity (Cannabinoid receptor 2 [4]): 88%; Activity (Cannabinoid receptor 2 [7]): 67%
C=CCn1cc(C(=O)NC23CC4CC(CC(C4)C2)C3)c2cc(-c3ccc(O)cc3)ccc21 | > 450 | 0.0222 | > 10 | Activity (Cannabinoid receptor 2 [4]): 68%; Activity (Cannabinoid receptor 2 [7]): 51%
C=CCn1cc(C(=O)C(=O)NC23CC4CC(CC(C4)C2)C3)c2cc(-c3ccccc3)ccc21 | 154 | 0.0254 | 3.92 | –

Reference: ChEMBL document CHEMBL2086369, “Design, synthesis, and pharmacological characterization of indol-3-ylacetamides, indol-3-yloxoacetamides, and indol-3-ylcarboxamides: potent and selective CB2 cannabinoid receptor inverse agonists” (J Med Chem, 2012)
